Compound activity as filed in PubChem.
The list is not random: actives were taken first. Their share in the collection is about 2.2%.
ABHD5 PLIN5 PPI: ABHD5-PLIN5 protein interaction inhibition; Q00G26+Q8WTS1; Split G. princeps luciferase complementation, luminescence, 4 h; inhibition, % at 4 µM; actives 0.78% (n = 360,000); AID 602281;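 active = inhibition above the mean inhibition across every tested compound plus 3 SD, cut at about 22% in these data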
PfG6PD inh: PfG6PD (Plasmodium falciparum) enzyme inhibition; PfGluPho enzyme, NADPH resazurin-diaphorase fluorescence; inhibition, % at 20 µM; actives 0.78% (n = 350,000); AID 504690;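 active = inhibition reaching at least a set limit at 20 µM in the primary screen, cut at about 59% in these data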
Exocytosis inh: lytic granule exocytosis inhibition. actives 0.66% (n = 360,000). AID 651702. TALL-104 LAMP-1 surface exposure, flow cytometry; cells stimulated with thapsigargin and PMA. inhibition, % at 10 µM;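 active = inhibition above about 55%, limit read from the data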
HKDC1 inhibitor: HKDC1 (human) hexokinase inhibition. recombinant HKDC1, G6PDH/diaphorase resazurin coupled fluorescence. inhibition, % at 20 µM. actives 0.16% (n = 340,000);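 active = inhibition above about 35% when tested at 20 µM, limit read from the data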
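Assay system – recombinant HKDC1 (HK5) hexokinase enzyme, produced in-house · Input – HKDC1 at 5 µg/mL · Reagent – glucose plus 1 mM ATP as hexokinase substrates · Timing – 90 min reaction incubation at room temperature, dark · Measured by – G6PDH/diaphorase-coupled fluorescence, 1 mM NADP, 100 µM resazurin, 525/613 nm · Benchmarks – DMSO-enzyme wells negative, buffer-substituted wells positive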
A number is an active result; – = inactive; · = not tested or not shown.

SMILES	ABHD5 PLIN5 PPI	PfG6PD inh	Exocytosis inh	HKDC1 inhibitor
CCc1nnc(NS(=O)(=O)c2ccc(NC(=S)NC(=O)/C=C/c3ccccc3)cc2)s1	–	–	–	–
CCc1nnc(NS(=O)(=O)c2ccc(NC(=S)NC(=O)/C=C/c3ccc(C(C)C)cc3)cc2)s1	–	–	90	–
CCc1ccc2oc(C(=O)NCC(c3ccc(OC)cc3)N3CCCCC3)c(C)c2c1 (configuration not stated)	–	–	–	–
Cc1ccc(/C=C2\SC(=S)N(Cc3ccccc3)C2=O)o1	–	–	–	–
O=C(NC1CCCCC1)C(c1ccccc1)N(C(=O)c1csnn1)C1CCCC1 (configuration not stated)	–	–	–	–
CCN(CC)S(=O)(=O)c1ccc(N2CCN(S(=O)(=O)c3ccccc3)CC2)nc1	–	–	–	–
O=C1N/C(=C/c2ccc(N3CCOCC3)cc2)C(=O)N1Cc1ccc(F)cc1	–	–	–	–
CCCn1c(N)c(N(CCOC)C(=O)c2ccc(S(=O)(=O)N3CCOCC3)cc2)c(=O)[nH]c1=O	–	–	–	–
Cc1sc(NC(=O)COc2ccccc2)c(C#N)c1-c1ccccc1	–	–	–	–
CCN1CCN(C(=S)c2ccc(Cl)cc2)CC1	–	81	–	–
O=C(O)C1C2C=CC(O2)C1C(=O)Nc1ccc(S(=O)(=O)N2CCc3ccccc32)cc1 (configuration not stated)	–	–	–	–
Oc1ccc(N=Cc2ccc(-c3cccs3)s2)cc1	–	72	–	–
C[C@@H]1CN([C@H](C)CO)C(=O)CCCn2cc(nn2)CO[C@H]1CN(C)C(=O)c1ccc2ccn(C)c2c1	–	·	–	·
CCOC(=O)c1cc(C#N)c(SCC(=O)c2cc(C#N)c(SC)nc2C)[nH]c1=O	–	–	–	–
O=C(Nc1ccc(F)cc1)c1nn(-c2ccccc2)c(=O)cc1Cl	–	–	–	–
CSc1ccc(S(=O)(=O)NCc2ccc(Cl)cc2Cl)cc1	–	–	100	–
CCN1/C(=C/c2ccc3cc(C)ccc3[n+]2CC)Sc2ccccc21	23	–	–	–
COC(=O)C(CC(=O)c1ccc(C)cc1)n1nc(C)cc1C (configuration not stated)	–	–	57	–
COc1ccc(C(=O)Cn2c(C)nc([N+](=O)[O-])c2Br)cc1	–	–	–	–
NS(=O)(=O)c1ccc(CNC(=O)/C=C/c2ccco2)cc1	23	–	–	–
COc1cccc(C2C(C#N)=C(N)Oc3cc(C)n(Cc4ccco4)c(=O)c32)c1 (configuration not stated)	22	–	–	–
COCC(=O)N(C)C[C@H]1N[C@@](C)(C(=O)OC)[C@H]2C(=O)N(C)C(=O)[C@@H]12	–	–	–	–
Cn1nc(C(F)(F)F)c(/C=N/OC(=O)c2ccccc2)c1Cl	–	–	57	–
CCOc1ccc2c(c1)nc(SCC(=O)c1cccs1)n2C	–	–	–	–
COCC(=O)O[C@]1(CCN(C)CCCc2nc3ccccc3[nH]2)CCc2cc(F)ccc2[C@@H]1C(C)C	–	–	63	–
SMILES	ABHD5 PLIN5 PPI	PfG6PD inh	Exocytosis inh	HKDC1 inhibitor
CCCCCCOc1ccc(/C(C)=N/NC2=NCCN2)cc1	–	–	59	–
OC[C@@H]1CN(Cc2ccc3c(c2)OCO3)C[C@H](n2cnc3c(N4CCOCC4)ncnc32)O1	–	·	–	·
O=C(Cc1ccccc1)Nc1cccc(C(=O)O)c1O	–	–	–	–
CC1CC(=O)c2cnc(N)nc2C1 (configuration not stated)	–	–	–	–
COc1ccc(OC)c(-n2c(-c3cc(-c4ccc(F)cc4)n[nH]3)n[nH]c2=S)c1	–	–	–	–
CCN1/C(=C/c2ccc3cc(C)ccc3[n+]2CC)Sc2cc(C)c(C)cc21	–	–	57	–
CCN1/C(=C/C=C/c2sc3ccccc3[n+]2CC)Sc2ccccc21	–	–	75	–
CC1(C)OC(=O)C2=C(C[C@@H](CCc3ccccc3)O[C@@H]2c2ccc(Cl)cc2)O1	–	·	–	·
CC1(C)Cc2c(C#N)c(N3CCN(C(=O)c4ccccc4Cl)CC3)nc(-c3ccco3)c2CS1	29	–	–	–
COC(=O)[C@@]1(Cc2ccccc2)[C@@H]2C(=CC(=O)[C@H]2CC(=O)C(=O)N(C)C)CN1C(=O)c1ccccc1	31	–	–	–
COCc1cc(CN2CCCC(C(=O)Nc3ccc(-c4ccco4)cc3)C2)ccc1OC (configuration not stated)	32	–	–	–
CCn1c(SCC(=O)N/N=C(/C)c2ccncc2)nc2ccccc21	–	–	60	–
O=[N+]([O-])c1ccccc1-c1ccc(C(=S)N2CCCCC2)o1	–	–	65	–
O=C(O)C1C2C=CC(O2)C1C(=O)Nc1ccc(S(=O)(=O)Nc2ccccc2)cc1 (configuration not stated)	–	–	102	–
O=C1/C(=C/c2ccc(N3CCOCC3)o2)SC(=Nc2ccccc2)N1CCc1c[nH]c2ccccc12	77	77	75	–
